Experimental data of several laboratories.
Protocols differ between the studies behind these lines.
Short transient receptor potential channel 5: Short transient receptor potential channel 5 (Mus musculus, UniProt Q9QX29)
Htr2a: 5-hydroxytryptamine receptor 2A (Htr2a, Mus musculus, UniProt P35363)

SMILES | target | assay | test system | conditions | endpoint | value
Cc1ccc(OCC(=O)N[C@@H](Cc2c[nH]c3ccccc23)C(=O)OC(C)C)cc1 | Cytochrome P450 3A4 (CYP3A4, Homo sapiens, UniProt P08684) | enzyme activity, inhibitor | human, liver microsomes | 30 min, midazolam probe | IC50 | > 50 µM
CNCCCN1c2ccccc2CCc2ccccc21 | Short transient receptor potential channel 5 | ion current, inhibitor, patch clamp | – | – | IC50 | 10.3 µM
CC(=O)c1c(C)c2cnc(Nc3ccc(C4CCN(CCS(C)(=O)=O)CC4)cn3)nc2n(C2CCCC2)c1=O | Cytochrome P450 1A2 (CYP1A2, Homo sapiens, UniProt P05177) | enzyme activity, inhibitor | human, liver microsomes | – | IC50 | > 10 µM
COc1cc2c(cc1OC)CN(CCc1ccc(NC(=O)c3cccc4c(=O)c5cccc(OC)c5[nH]c34)cc1)CC2 | Beta-3 adrenergic receptor (ADRB3, Homo sapiens, UniProt P13945) | cell-free assay | – | – | Ki | > 10 µM
COc1cc(CCN)c(OC)cc1C#N | Htr2a | G protein activation, agonist, BRET | – | – | EC50 | 0.32 µM
CN1CC[C@@]2(C)c3cc(OC(=O)Nc4ccccc4)ccc3N(C)[C@@H]12 | Aldehyde dehydrogenase, mitochondrial (ALDH2, Homo sapiens, UniProt P05091) | enzyme activity, inhibitor, fluorescence | – | – | IC50 | < 10 µM
CN(C)CCCN1c2ccccc2CCc2ccccc21 | Short transient receptor potential channel 5 | ion current, inhibitor, patch clamp | – | – | IC50 | 11.7 µM
COc1cc(CCNC(C)c2ccccc2O)c(OC)cc1Br (centres unmarked) | Htr2a | G protein activation, agonist, BRET | – | – | EC50 | 0.00094 µM
